In brackets after ≈: the same amount, converted by molar mass. Square brackets hold non-standard residues; d marks the D form. Peptide text beside a SMILES is read from it. d2Nal = N[C@H](Cc1ccc2ccccc2c1)C(=O)O
Tests used:
Type in all cases: functional
[1] = organism: Rattus norvegicus; assay: In vitro histamine releasing activity determined with peritoneal mast cells from male Sprague-Dawley rats.; conditions: Mast cell, read-out: ED50 (the source's name)
[2] = organism: Rattus norvegicus; assay: Antiovulatory activity expressed as the percentage of rats blocked at 50 ug
Method in brief: (§1)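 Female Sprague-Dawley rats dosed in a 40% propane-1,2-diol/0.9% saline vehicle in a standard antiovulatory assay. The read-out is ovulation block, reported as the percentage of n rats not ovulating at x μg of analogue.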

[3] = organism: Rattus norvegicus; assay: Antiovulatory activity expressed as the percentage of rats blocked at 6 ug; method in brief: as §1
[4] = organism: Rattus norvegicus; assay: Antiovulatory activity expressed as the percentage of rats blocked at 12 ug; method in brief: as §1
[5] = organism: Rattus norvegicus; assay: Antiovulatory activity expressed as the percentage of rats blocked at 0.5 ug; method in brief: as §1

| Compound | EC50 [1] [µg/mL] | Rats blocked [2] [%] | Rats blocked [3] [%] | Rats blocked [4] [%] | Rats blocked [5] [%] |
| --- | --- | --- | --- | --- | --- |
| CC(=O)N[C@H](Cc1ccc2ccccc2c1)C(=O)N[C@H](Cc1ccccc1)C(=O)N[C@H](Cc1ccccc1)C(=O)N[C@@H](CO)C(=O)N[C@@H](Cc1ccc(O)cc1)C(=O)N[C@H](CCCN=C(N)N)C(=O)N[C@H](CN[C@@H](CCCN=C(N)N)C(=O)N1CCC[C@H]1C(=O)N[C@H](C)C(=O)O)Cc1ccccc1 | 0.46 (≈ 0.325 µM) | 0 | – | – | – |
| CC(=O)N[C@H](Cc1ccc2ccccc2c1)C(=O)N[C@H](Cc1ccccc1)C(=O)N[C@H](Cc1ccccc1)C(=O)N[C@@H](CO)C(=O)N[C@@H](Cc1ccc(O)cc1)C(=O)N[C@@H](CCCCN)CN(C(C)=O)[C@@H](Cc1ccccc1)C(=O)N[C@@H](CCCN=C(N)N)C(=O)N1CCC[C@H]1C(=O)N[C@H](C)C(=O)O | 1.5 (≈ 1.05 µM) | 33 | – | – | – |
| CCN(CC)[C@H](Cc1ccc2ccccc2c1)C(=O)N[C@H](Cc1ccccc1)C(=O)N[C@H](Cc1ccccc1)C(=O)N[C@@H](CO)C(=O)N[C@@H](Cc1ccc(O)cc1)C(=O)N[C@H](CCCN=C(N)N)C(=O)N[C@@H](Cc1ccccc1)C(=O)N[C@@H](CCCN=C(N)N)C(=O)N1CCC[C@H]1C(=O)N[C@H](C)C(=O)O | 0.45 (≈ 0.312 µM) | – | 0 | – | – |
| CC(=O)N[C@H](Cc1ccc2ccccc2c1)C(=O)N[C@H](Cc1ccccc1)C(=O)N[C@H](Cc1ccccc1)C(=O)N[C@@H](CO)C(=O)N[C@@H](Cc1ccc(O)cc1)C(=O)N[C@H](CCCN=C(N)N)C(=O)N[C@@H](Cc1ccccc1)C(=O)N[C@@H](CCCN=C(N)N)C(=O)N1CCC[C@@H]1CN[C@H](C)C(=O)O | 0.21 (≈ 0.148 µM) | – | 44 | 92 | – |
| CC(=O)N[C@H](Cc1ccc2ccccc2c1)C(=O)N[C@H](Cc1ccccc1)C(=O)N[C@H](Cc1ccccc1)C(=O)N[C@@H](CO)C(=O)N[C@@H](Cc1ccc(O)cc1)C(=O)N[C@@H](CCCCN)CN[C@@H](Cc1ccccc1)C(=O)N[C@@H](CCCN=C(N)N)C(=O)N1CCC[C@H]1C(=O)N[C@H](C)C(=O)O | 1.9 (≈ 1.37 µM) | 60 | – | – | – |
| CC(=O)N[C@H](Cc1ccc2ccccc2c1)C(=O)N[C@H](Cc1ccccc1)C(=O)N[C@H](Cc1ccccc1)C(=O)N[C@@H](CO)C(=O)N[C@@H](Cc1ccc(O)cc1)C(=O)N[C@H](CCCN=C(N)N)C(=O)N[C@@H](Cc1ccccc1)C(=O)N[C@@H](CCCN=C(N)N)C(=O)N1CCC[C@@H]1CN(C(C)=O)[C@H](C)C(=O)O | 0.28 (≈ 0.192 µM) | 100 | – | 75 | – |
| CC(=O)N[C@H](Cc1ccc2ccccc2c1)C(=O)N[C@H](Cc1ccccc1)C(=O)N[C@H](Cc1ccccc1)C(=O)N[C@@H](CO)C(=O)N[C@@H](Cc1ccc(O)cc1)CN(C(C)=O)[C@H](CCCN=C(N)N)C(=O)N[C@@H](Cc1ccccc1)C(=O)N[C@@H](CCCN=C(N)N)C(=O)N1CCC[C@H]1C(=O)N[C@H](C)C(=O)O | 4 (≈ 2.74 µM) | 0 | – | – | – |
| CC(=O)N[C@H](Cc1ccc2ccccc2c1)C(=O)N[C@H](Cc1ccccc1)C(=O)N[C@H](Cc1ccccc1)C(=O)N[C@@H](CO)CN(C(C)=O)[C@@H](Cc1ccc(O)cc1)C(=O)N[C@H](CCCN=C(N)N)C(=O)N[C@@H](Cc1ccccc1)C(=O)N[C@@H](CCCN=C(N)N)C(=O)N1CCC[C@H]1C(=O)N[C@H](C)C(=O)O | 0.45 (≈ 0.309 µM) | 0 | – | – | – |
| CC(=O)N[C@H](CN[C@H](Cc1ccccc1)C(=O)N[C@H](Cc1ccccc1)C(=O)N[C@@H](CO)C(=O)N[C@@H](Cc1ccc(O)cc1)C(=O)N[C@H](CCCN=C(N)N)C(=O)N[C@@H](Cc1ccccc1)C(=O)N[C@@H](CCCN=C(N)N)C(=O)N1CCC[C@H]1C(=O)N[C@H](C)C(=O)O)Cc1ccc2ccccc2c1 | 1.5 (≈ 1.06 µM) | 0 | – | – | – |
| CC(=O)N[C@H](Cc1ccc2ccccc2c1)C(=O)N[C@H](CN[C@H](Cc1ccccc1)C(=O)N[C@@H](CO)C(=O)N[C@@H](Cc1ccc(O)cc1)C(=O)N[C@H](CCCN=C(N)N)C(=O)N[C@@H](Cc1ccccc1)C(=O)N[C@@H](CCCN=C(N)N)C(=O)N1CCC[C@H]1C(=O)N[C@H](C)C(=O)O)Cc1ccccc1 | 0.35 (≈ 0.247 µM) | 0 | – | – | – |
| CCN[C@H](Cc1ccc2ccccc2c1)C(=O)N[C@H](Cc1ccccc1)C(=O)N[C@H](Cc1ccccc1)C(=O)N[C@@H](CO)C(=O)N[C@@H](Cc1ccc(O)cc1)C(=O)N[C@H](CCCN=C(N)N)C(=O)N[C@@H](Cc1ccccc1)C(=O)N[C@@H](CCCN=C(N)N)C(=O)N1CCC[C@H]1C(=O)N[C@H](C)C(=O)O | 0.34 (≈ 0.24 µM) | – | 17 | – | – |
| CC(=O)N[C@H](Cc1ccc2ccccc2c1)C(=O)N[C@H](Cc1ccccc1)C(=O)N[C@H](CN[C@@H](CO)C(=O)N[C@@H](Cc1ccc(O)cc1)C(=O)N[C@H](CCCN=C(N)N)C(=O)N[C@@H](Cc1ccccc1)C(=O)N[C@@H](CCCN=C(N)N)C(=O)N1CCC[C@H]1C(=O)N[C@H](C)C(=O)O)Cc1ccccc1 | 0.43 (≈ 0.304 µM) | 0 | – | – | – |
| CC(=O)N[C@H](Cc1ccc2ccccc2c1)C(=O)N[C@H](Cc1ccccc1)C(=O)N[C@H](Cc1ccccc1)C(=O)N[C@@H](CO)CN[C@@H](Cc1ccc(O)cc1)C(=O)N[C@H](CCCN=C(N)N)C(=O)N[C@@H](Cc1ccccc1)C(=O)N[C@@H](CCCN=C(N)N)C(=O)N1CCC[C@H]1C(=O)N[C@H](C)C(=O)O | 0.19 (≈ 0.134 µM) | – | – | 63 | – |
| CC(=O)N[C@H](Cc1ccc2ccccc2c1)C(=O)N[C@H](Cc1ccccc1)C(=O)N[C@H](Cc1ccccc1)C(=O)N[C@@H](CO)C(=O)N[C@H](CN[C@H](CCCN=C(N)N)C(=O)N[C@@H](Cc1ccccc1)C(=O)N[C@@H](CCCN=C(N)N)C(=O)N1CCC[C@H]1C(=O)N[C@H](C)C(=O)O)Cc1ccc(O)cc1 | 1.5 (≈ 1.06 µM) | – | – | 100 | – |
| CC(=O)N[C@H](Cc1ccc2ccccc2c1)C(=O)N[C@H](Cc1ccccc1)C(=O)N[C@H](Cc1ccccc1)C(=O)N[C@@H](CO)C(=O)N[C@@H](Cc1ccc(O)cc1)C(=O)N[C@H](CCCN=C(N)N)C(=O)N[C@@H](Cc1ccccc1)C(=O)N[C@@H](CCCN=C(N)N)C(=O)N1CCC[C@H]1C(=O)N[C@H](C)C(N)=O (Ac-[d2Nal][dF][dF]SY[dR]FRP[dA]-NH2) | 0.11 (≈ 0.077 µM) | – | – | – | 56 |

Source: ChEMBL document CHEMBL1124207, “Effect of the CH2NH and CH2NAc peptide bond isosteres on the antagonistic and histamine releasing activities of a luteinizing hormone-releasing hormone analogue” (1988)
